Where a SMILES comes first, the peptide text is derived from it.
Assays:
[1] = tested on: plasma protein; assay: Plasma protein binding rate by equilibrium dialysis; assay type: in vitro ADME; conditions: human, patient plasma, iv
Method in brief: (§1)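 Patient plasma from peak (10 min post-infusion) and trough (pre-dose) draws was dialysed against isotonic phosphate buffer, pH 7.4, across a semipermeable membrane at 37 °C for 5 h. Dialysate and plasma were matrix-matched with blank plasma or buffer, then extracted and quantified by LC–MS/MS as for total levels. fu = Cd/Cp. Total and free levels were compared by Spearman rank correlation.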

[2] = Total plasma concentration of PMB, PMB1 and PMB2 by HPLC-MS/MS; assay type: in vivo, human; conditions: for Cmin (B1)/Cmin (B2): median (IQR)
Method in brief: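 Critically ill adults received IV PMB sulfate. Plasma was drawn at the sixth or later dose, 10 min after infusion end (Cmax) and just before dosing (Cmin), spun at 3500g, 2–8 °C for 10 min, and stored at −80 °C. Plasma plus polymyxin E internal standard underwent formic acid/acetonitrile extraction. Analysis used C18 gradient LC and positive MRM 402.1→101.15 (PMB1), 397.4→101.15 (PMB2). AKI was graded by RIFLE SCr criteria.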

[3] = Free; assay type: in vivo, human; conditions: for Free Cmax / Free Cmin: equilibrium dialysis, median (IQR); for Correlation between total and free plasma concentrations: Spearman's rank correlation, Cmax and Cmin, Fig. 2
Method in brief: as §1

[4] = tested on: patients; conditions: cited from earlier work
[5] = pH 7.4, Protein binding rate, Cmax sample, AKI group N = 25, equilibrium dialysis, phosphate buffer pH 7.4, 37 °C, 5 h, LC-MS/MS, median (IQR)
[6] = pH 7.4, Protein binding rate, Cmax sample, non-AKI group N = 64, equilibrium dialysis, phosphate buffer pH 7.4, 37 °C, 5 h, LC-MS/MS, median (IQR)
[7] = pH 7.4, Protein binding rate, Cmin sample, AKI group N = 25, equilibrium dialysis, phosphate buffer pH 7.4, 37 °C, 5 h, LC-MS/MS, median (IQR)
[8] = pH 7.4, Protein binding rate, Cmin sample, non-AKI group N = 64, equilibrium dialysis, phosphate buffer pH 7.4, 37 °C, 5 h, LC-MS/MS, median (IQR)

**Q.** Which results are given for `CC[C@H](C)CCCCC(=O)N[C@@H](CCN)C(=O)N[C@H](C(=O)N[C@@H](CCN)C(=O)N[C@H]1CCNC(=O)[C@H]([C@@H](C)O)NC(=O)[C@H](CCN)NC(=O)[C@H](CCN)NC(=O)[C@H](CC(C)C)NC(=O)[C@@H](Cc2ccccc2)NC(=O)[C@H](CCN)NC1=O)[C@@H](C)O` [PMB1, polymyxin B1] (HELM PEPTIDE1{[CC[C@H](C)CCCCC(=O)[*:2]].[Dab].T.[Dab].[Dab].[Dab].[dF].L.[Dab].[Dab].T}$PEPTIDE1,PEPTIDE1,5:R3-11:R2$$$V2.0)?
**A.** fraction unbound at 5 h ([1]; pH 7.4): 0.055; fraction unbound at 5 h [1, 5]: 0.045; fraction unbound at 5 h [1, 6]: 0.042; fraction unbound at 5 h [1, 7]: 0.053; fraction unbound at 5 h [1, 8]: 0.057; Cmax (B1), RIFLE category Failure (F) ([2]; 1 patient with AKI stage Failure, total plasma peak concentration): 6.17; Free Cmax ([3]; AKI group N = 25): 0.19 (0.12–0.26) μg/ml; Free Cmin ([3]; AKI group N = 25): 0.05 (0.04–0.19) μg/ml; Correlation between total and free plasma concentrations [3]: positively correlated; Free Cmax ([3]; non-AKI group N = 64): 0.14 (0.11–0.18) μg/ml; Free Cmin ([3]; non-AKI group N = 64): 0.07 (0.04–0.10) μg/ml

**Q.** With `CC(C)CCCCC(=O)N[C@@H](CCN)C(=O)N[C@H](C(=O)N[C@@H](CCN)C(=O)N[C@H]1CCNC(=O)[C@H]([C@@H](C)O)NC(=O)[C@H](CCN)NC(=O)[C@H](CCN)NC(=O)[C@H](CC(C)C)NC(=O)[C@@H](Cc2ccccc2)NC(=O)[C@H](CCN)NC1=O)[C@@H](C)O` [PMB2, polymyxin B2] (HELM PEPTIDE1{[CC(C)CCCCC(=O)[*:2]].[Dab].T.[Dab].[Dab].[Dab].[dF].L.[Dab].[Dab].T}$PEPTIDE1,PEPTIDE1,5:R3-11:R2$$$V2.0) as the compound, how does the fraction unbound at 5 h ([1]; pH 7.4) read?
**A.** 0.215

**Q.** What about the fraction unbound at 5 h [1, 5] of the same compound?
**A.** 0.141

**Q.** And the fraction unbound at 5 h [1, 6]?
**A.** 0.161

**Q.** And the fraction unbound at 5 h [1, 7]?
**A.** 0.194

**Q.** And the fraction unbound at 5 h [1, 8]?
**A.** 0.221

**Q.** What about the “Free Cmax” value ([3]; AKI group N = 25) of the same compound?
**A.** 0.16 (0.14–0.19) μg/ml

**Q.** What about the “Free Cmin” value ([3]; AKI group N = 25) of the same compound?
**A.** 0.07 (0.06–0.09) μg/ml

**Q.** And the “Correlation between total and free plasma concentrations” value [3]?
**A.** positively correlated

**Q.** And the “Free Cmax” value ([3]; non-AKI group N = 64)?
**A.** 0.14 (0.11–0.18) μg/ml

**Q.** What about the “Free Cmin” value ([3]; non-AKI group N = 64) of the same compound?
**A.** 0.07 (0.05–0.10) μg/ml

**Q.** Which results are given for `CC[C@H](C)CCCCC(=O)N[C@@H](CCN)C(=O)N[C@H](C(=O)N[C@@H](CCN)C(=O)N[C@H]1CCNC(=O)[C@H]([C@@H](C)O)NC(=O)[C@H](CCN)NC(=O)[C@H](CCN)NC(=O)[C@H](CC(C)C)NC(=O)[C@@H](Cc2ccccc2)NC(=O)[C@H](CCN)NC1=O)[C@@H](C)O` [PMB, polymyxin B] (HELM PEPTIDE1{[CC[C@H](C)CCCCC(=O)[*:2]].[Dab].T.[Dab].[Dab].[Dab].[dF].L.[Dab].[Dab].T}$PEPTIDE1,PEPTIDE1,5:R3-11:R2$$$V2.0)?
**A.** Cmin (B1)/Cmin (B2) ([2]; AKI group N = 25): 3.37 (2.85–3.68); Cmin (B1)/Cmin (B2) ([2]; non-AKI group N = 64): 3.27 (2.91–3.65)

**Q.** What does the source list for colistin?
**A.** Incidence of AKI ([4]; colistin given iv as colistimethate sodium): 30–76.1%; Optimal cut-off trough concentration for predicting nephrotoxicity ([4]; colistin-related nephrotoxicity): 3.33 mg/L

— PMC9334479 (Infectious Diseases and Therapy, 2022)
